One data set has as its system West Nile virus. The data set can be described thus: Antiviral activity against West Nile virus infected in BHK-WII RepRen1B cells assessed as inhibition of viral replication at 10 uM after 3 days by luciferase reporter gene assay relative to control. Type of data set: functional. The settings on record: for inhibition at 10 µM: 72 h. In short, it runs like this:
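Compound (DMSO, 10 μM final) added next day in triplicate; lycorine 1 μM served as control inhibitor. Three days on, live-cell Renilla substrate (1:1000 in phenol-red-free DME, 10% FBS) replaced medium. Luminescence measured; triplicate means compared with DMSO-alone wells.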
(Reporter assays use an easily measured gene product as a stand-in for the process of interest.)

A short description of data set [1]: Cytotoxicity against BHK cells infected with West Nile virus replicon assessed as cell viability at 10 uM after 3 days by CellTiter 96 aqueous one solution cell proliferation assay relative to control. Type of data set: cell-based, Mesocricetus auratus. The settings on record: hamster; for Activity: bhk, 72 h, 10 µM. In a few lines:
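WNV replicon BHK cells, about 3 × 10^3/well, plated without antibiotic selection; next day compound in DMSO (10 μM final for screening, or eight serial dilutions), 3 days at 37°C, 5% CO2. Tetrazolium reagent, absorbance 450 nm, triplicate means versus DMSO wells; CC50 = 50% reduction in proliferation; CC50s mean ± SD of two experiments, top dose 200 μM.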
On the technique in general: In antiviral work, replicon cells carry a viral genome segment that copies itself.

The test system of the next data set is Dengue virus. The data set can be described thus: Antiviral activity against Dengue virus infected in BHK pD2-hRucPac-2ATG cells assessed as inhibition of viral replication at 10 uM after 3 days by luciferase reporter gene assay relative to control. Type of data set: functional. To be noted: for inhibition at 10 µM: 72 h. In short, it runs like this: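 Renilla luciferase-bearing DENV subgenomic replicon BHK cells, kept on 3 μg/mL puromycin, seeded at 1.5 × 10^3/well without selection. Next day, 10 μM final compound in DMSO added to triplicate wells; MPA 1 μM as control inhibitor. After 3 days, medium swapped for live-cell Renilla substrate (1:1000, phenol-red-free DME, 10% FBS). Luminescence read; triplicate mean compared with DMSO-only wells.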

The nature of data set [2]: Cytotoxicity against BHK cells infected with Dengue virus replicon assessed as cell viability at 10 uM after 3 days by CellTiter 96 aqueous one solution cell proliferation assay relative to control. Type of data set: cell-based, Mesocricetus auratus. To be noted: hamster; for Activity: bhk, 72 h, 10 µM. In short, it runs like this: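 DENV replicon BHK cells, 1.5 × 10^3/well, plated without antibiotic selection; next day compound in DMSO (10 μM final for screening, or eight serial dilutions), 3 days at 37°C, 5% CO2. Tetrazolium (MTS-type) reagent, absorbance 450 nm, triplicate means versus DMSO wells; CC50 = 50% reduction in proliferation; CC50s mean ± SD of two experiments, top dose 200 μM.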

For data set [3], the system named is Human immunodeficiency virus 1. The data set is described as follows: Antiviral activity against HIV1. Format: functional, organism-based.
The target of data set [4] is Human immunodeficiency virus type 1 reverse transcriptase (Human immunodeficiency virus 1) (UniProt Q72547). The data set is described as follows: Inhibition of HIV1 reverse transcriptase.
For data set [5], the system named is unidentified influenza virus. The data set is described as follows: Antiviral activity against Influenzae virus. Format: functional, organism-based.
The subject of the next data set is Human betaherpesvirus 5. The data set can be described thus: Antiviral activity against Human cytomegalovirus. Format: functional, organism-based.
For another data set, the system named is Hepatitis C virus. The data set can be described thus: Antiviral activity against HCV. Format: functional, organism-based. To be noted: Hepacivirus hominis.

Activity calls are given as the source filed them. The calls are words filed in the database; no cut-off is given here.

By inhibition is commonly meant the change of the read-out against control, counted positive when it falls.

For the compound `Cc1cn([C@H]2C[C@H](NC(=O)c3cccc4ccccc34)[C@@H](CO)O2)c(=O)[nH]c1=O`, the inhibition at 10 µM in the data set on West Nile virus stood at 0%; in the data set with Dengue virus, 15%. Further, the Activity in data set [1] is 87%; in [2], 98%.
The like results for `COc1ccc2cc(C(=O)N[C@H]3C[C@H](n4cc(C)c(=O)[nH]c4=O)O[C@@H]3CO)ccc2c1` were, in that order, 0%, 0%, 100% and 100%.
The matching figures for `Cc1cn([C@H]2C[C@H](n3nncc3COc3ccccc3)[C@@H](CO)O2)c(=O)[nH]c1=O`: 0%, 0%, 96% and 100%.
The matching figures for `COc1ccc2cc(-c3cnnn3[C@H]3C[C@H](n4cc(C)c(=O)[nH]c4=O)O[C@@H]3COC(C)=O)ccc2c1`: 5.3%, 0%, 100% and 97%.
As to `Cc1cn([C@H]2C[C@H](NC(=O)c3ccc(N4CCOCC4)cc3)[C@@H](CO[Si](C)(C)C(C)(C)C)O2)c(=O)[nH]c1=O`, the result (in data set [3]; in [5]; with Human betaherpesvirus 5; with Hepatitis C virus) was inactive. Further, the inhibition entry in data set [4] is “inactive”. The inhibition entry in the data set with West Nile virus and in the data set with Dengue virus was “Active” throughout.
For `Cc1cn([C@H]2C[C@H](n3nncc3-c3ccc(Oc4ccccc4)cc3)[C@@H](CO)O2)c(=O)[nH]c1=O`, the results for the inhibition at 10 µM in the data set with West Nile virus and with Dengue virus were 9% and 0%, respectively. In addition, the Activity in [1] is on record as 99%; in data set [2] it was 100%.
The matching figures for `Cc1cn([C@H]2C[C@H](N3C(=O)CSC3c3ccccc3)[C@@H](CO)O2)c(=O)[nH]c1=O` (mixture of isomers): 0%, 0%, 99% and 100%.
The like results for `Cc1cn([C@H]2C[C@H](N=[N+]=[N-])[C@@H](CO[Si](C)(C)C(C)(C)C)O2)c(=O)[nH]c1=O` were, in that order, 17%, 3.6%, 96% and 87%.
`Cc1cn([C@H]2C[C@H](n3cc(-c4ccc5[nH]ccc5c4)nn3)[C@@H](CO)O2)c(=O)[nH]c1=O`: the figures for the inhibition at 10 µM in the data set with West Nile virus and in the data set with Dengue virus were 0% and 8.2%, respectively. Moreover, the Activity in data set [1] and in [2] was 100% throughout.
Consider `Cc1cn([C@H]2C[C@H](n3cc(-c4ccc(-c5ccccc5)cc4)nn3)[C@@H](CO)O2)c(=O)[nH]c1=O`, for which the inhibition at 10 µM in the data set with West Nile virus amounted to 14%; in the data set with Dengue virus, 10%. The Activity in data set [1] and in [2] was 100% each time.
In the case of `Cc1cn([C@H]2C[C@H](n3nncc3C3CCCCC3)[C@@H](CO)O2)c(=O)[nH]c1=O`, the figures for the inhibition at 10 µM with West Nile virus and in the data set on Dengue virus were 0% and 10%, respectively. Further, the Activity in [1] and in [2] was 100% in each case.
Regarding `Cc1cn([C@H]2C[C@H](N=[N+]=[N-])[C@@H](CO)O2)c(=O)[nH]c1=O` [ZIDOVUDINE], the inhibition at 10 µM in the data set on West Nile virus and in the data set with Dengue virus was 0% in each case. Besides, the viability at 72 h, 10 µM in data set [1] (BHK cells infected with West Nile virus replicon, read-out: Activity) is 83%; in data set [2] (BHK cells infected with Dengue virus replicon, read-out: Activity), 89%.
Turning to `CCOCOC[C@H]1O[C@@H](n2cc(C)c(=O)[nH]c2=O)C[C@@H]1n1nncc1-c1ccc2cc(OC)ccc2c1`, the results for the inhibition at 10 µM in the data set on West Nile virus and in the data set on Dengue virus were 0% and 13%, respectively. The figures for the Activity in data set [1] and in data set [2] were 89% and 95%, respectively.
The matching figures for `Cc1cn([C@H]2C[C@H](n3nncc3-c3cccc4ccccc34)[C@@H](CO)O2)c(=O)[nH]c1=O`: 3.3%, 0%, 100% and 90%.
The like results for `Cc1cn([C@H]2C[C@H](n3nncc3-c3cc4ccccc4c4ccccc34)[C@@H](CO)O2)c(=O)[nH]c1=O` were, in that order, 0%, 0%, 100% and 95%.
The like results for `Cc1cn([C@H]2C[C@H](NC(=O)c3ccc4ccccc4c3)[C@@H](CO)O2)c(=O)[nH]c1=O` were, in that order, 0%, 45%, 92% and 97%.
Take `Cc1cn([C@H]2C[C@H](NC(=O)c3c4ccccc4cc4ccccc34)[C@@H](CO)O2)c(=O)[nH]c1=O`: the inhibition at 10 µM with West Nile virus and with Dengue virus was 0% throughout. Further, the Activity in [1] worked out at 92%; in data set [2] it was 95%.
On to `Cc1cn([C@H]2C[C@H](NC(=O)c3c[nH]c4ccccc34)[C@@H](CO)O2)c(=O)[nH]c1=O`, for which the inhibition at 10 µM with West Nile virus stood at 0%; in the data set with Dengue virus, 4.3%. The values for the Activity in data set [1] and in data set [2] were 97% and 96%, respectively.
The matching figures for `COc1ccc2cc(-c3cnnn3[C@H]3C[C@H](n4cc(C)c(=O)[nH]c4=O)O[C@@H]3CO)ccc2c1`: 7.4%, 0%, 100% and 100%.
In the case of `Cc1cn([C@H]2C[C@H](n3nncc3-c3ccc(-c4ccccc4)cc3)[C@@H](CO)O2)c(=O)[nH]c1=O`, the inhibition at 10 µM was 23% in the data set with West Nile virus and 2.3% with Dengue virus. The Activity is 100% in data set [1] and 92% in data set [2].
On to `Cc1cn([C@H]2C[C@H](NC(=O)Nc3ccccc3)[C@@H](CO[Si](C)(C)C(C)(C)C)O2)c(=O)[nH]c1=O`, for which the outcome (in data set [3]; in data set [5]; in the data set on Human betaherpesvirus 5; with Hepatitis C virus) was inactive. For the same compound, the inhibition result in data set [4] is “inactive”. The inhibition result in the data set on West Nile virus and in the data set with Dengue virus was “Active” in each case.
Regarding `COc1ccc2cc(-c3cnnn3[C@H]3C[C@H](n4cc(C)c(=O)[nH]c4=O)O[C@@H]3COC3CCCCO3)ccc2c1` (some centres not stated), the inhibition at 10 µM in the data set on West Nile virus came to 1%; in the data set on Dengue virus, 21%. Moreover, the Activity in [1] is reported as 75%; in data set [2], 92%.
For the compound `Cc1cn([C@H]2C[C@H](n3nncc3C3CC3)[C@@H](CO)O2)c(=O)[nH]c1=O`, the inhibition at 10 µM with West Nile virus is 0%; in the data set with Dengue virus it was 4.7%. For the same compound, the Activity is 97% in [1] and 100% in data set [2].
Consider `Cc1cn([C@H]2C[C@H](N3C(=O)CSC3c3ccc4[nH]ccc4c3)[C@@H](CO)O2)c(=O)[nH]c1=O` (mixture of isomers), for which the results for the inhibition at 10 µM in the data set on West Nile virus and in the data set with Dengue virus were 9.7% and 13%, respectively. Besides, the Activity in data set [1] is 100%; in [2], 95%.
Take `Cc1cn([C@H]2C[C@H](NC(=O)C(c3ccccc3)(c3ccccc3)c3ccccc3)[C@@H](CO)O2)c(=O)[nH]c1=O`: the inhibition at 10 µM with West Nile virus is 0%; in the data set with Dengue virus, 16%. Further, the Activity is 95% in [1] and 94% in data set [2].
The like results for `Cc1cn([C@H]2C[C@H](N3C(=O)CSC3c3c4ccccc4cc4ccccc34)[C@@H](CO)O2)c(=O)[nH]c1=O` (mixture of isomers) were, in that order, 12%, 0%, 100% and 96%.
On to `COc1ccc(C(OC[C@H]2O[C@@H](n3cc(C)c(=O)[nH]c3=O)C[C@@H]2n2nncc2-c2ccc3cc(OC)ccc3c2)(c2ccccc2)c2ccc(OC)cc2)cc1`, for which the inhibition at 10 µM in the data set on West Nile virus is 23%; in the data set on Dengue virus, 46%. Also, the Activity in [1] and in [2] was 93% each time.
Regarding `COC[C@H]1O[C@@H](n2cc(C)c(=O)n(C)c2=O)C[C@@H]1n1nncc1-c1ccc2cc(OC)ccc2c1`, the inhibition at 10 µM with West Nile virus and in the data set with Dengue virus was 0% in each case. In addition, the Activity in [1] and in data set [2] was 100% throughout.
With `Cc1cn([C@H]2C[C@H](n3nncc3-c3ccccc3)[C@@H](CO)O2)c(=O)[nH]c1=O`, the inhibition at 10 µM in the data set on West Nile virus was 4%; in the data set with Dengue virus, 0%. Besides, the Activity is recorded as 99% in data set [1] and 100% in [2].

(Values after ChEMBL document CHEMBL3576816, “5'-Silylated 3'-1,2,3-triazolyl Thymidine Analogues as Inhibitors of West Nile Virus and Dengue Virus” (J Med Chem, 2015).)
